Experimental data taken from article PMC12059366 (Biomolecules & Therapeutics, 2025).

How the values were obtained:
complementary DNAs = experiment: Melting temperature; format: binding; details: 2 μM PNA-DNA duplex, 10 mM sodium phosphate pH 7.0, 0.1 M NaCl; absorbance at 260 nm, 25°C to 90°C at 1.0°C per minute
IDO1 pre-mRNA = experiment: IDO1 gene expression by q-RT-PCR in human keratinocytes; format: cell-based; details: non-cytotoxic concentrations (Fig. 2B, 2C), n=3
IDO1 = IDO1 gene expression by q-RT-PCR in IFNγ-treated human keratinocytes; format: cell-based; details: compound 24 h before IFNγ, n=3
In short: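 Primary neonatal foreskin human keratinocytes in supplemented KBM Gold medium were pretreated with test PNA for 24 h, then given recombinant human IFNγ in KBM Gold basal medium. The control was scrambled PNA at 0.1 μM. RNA was extracted with TRIzol and RNeasy, then reverse-transcribed. IDO1 was measured by TaqMan q-RT-PCR against RPL13A using the Pfaffl method. Results are mean ± SD, n=3, t-test.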

IL-6 = IL-6 level by ELISA in supernatants of IFNγ-treated human keratinocytes; format: cell-based; details: concentration-dependent, n=3
IL-8 = IL-8 level by ELISA in supernatants of IFNγ-treated human keratinocytes; format: cell-based; details: concentration-dependent, n=3
PGE2 = PGE2 level by ELISA in supernatants of IFNγ-treated human keratinocytes; format: cell-based; details: concentration-dependent, n=3

Substance	Tm (binding affinity to complementary DNA) (complementary DNAs) [°C]	IDO1 gene expression, concentration-dependent analysis (IDO1 pre-mRNA)	IDO1 expression (IDO1)	IL-6 level in cell culture supernatant (IL-6)	IL-8 level in cell culture supernatant (IL-8)	PGE2 level in cell culture supernatant (PGE2)
CG*^2TA*C*TTTGA*TTG*^2 [Compound 4]	72.07	–	–	–	–	–
Compound 2: modified PNA oligomer with cationic lipid-bearing nucleobases targeting IDO1 pre-mRNA (CTCCAAACCTTACG; PNA; cationic lipid-bearing nucleobases)	82.07	significant inhibitory effect	significantly inhibits IDO1 expression	effectively reduced	effectively reduced	effectively reduced
